Results reported in ChEMBL document CHEMBL3352644, “Selenadiazole derivatives as potent thioredoxin reductase inhibitors that enhance the radiosensitivity of cancer cells” (Eur J Med Chem, 2014).
Calls of active or inactive are those of the source. No cut-off for these calls is given here.

Key:
A-375 [1] = experiment: Cytotoxicity against human A375 cells pre-treated with 20 uM JNK inhibitor SP600125 for 1 hr followed by 8 ug/mL compound exposure for 18 hrs by MTT assay; assay type: functional, cell-based
Outline: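 A375 cells pretreated 1 h with 20 µM SP600125 (JNK) or SB203580 (p38), then exposed to compound at 8 µg/ml for 18 h. Viability by MTT (formazan in DMSO, 570 nm), expressed as % of control.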

A-375 [2] = experiment: Induction of ROS generation in human A375 cells at 2 ug/mL […] by DCF and DHE dye based fluorescence assay; assay type: functional, cell-based
A-375 [3] = experiment: Induction of ROS generation in human A375 cells at 4 ug/mL incubated for 6 hrs followed by irradiation with 8 Gy X-ray at 37 degC for 12 hrs by DCF and DHE dye based fluorescence assay; assay type: functional, cell-based
Outline: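 A375 cells (4 × 10⁴/well) cultured 24 h, then treated 6 h at 8 or 16 µg/ml or at 2 or 4 µg/ml, and given 0 or 8 Gy X-ray. Loaded with H₂DCF or DHE for 30 min at 37 °C in the dark. Fluorescence read at 485/535 nm (DCF) or 480/610 nm (DHE); % of control.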

[4] = biological target: Thioredoxin reductase (Homo sapiens) (UniProt Q16881+Q9NNW7+Q86VQ6); experiment: Inhibition of TrxR antioxidant enzyme activity in human A375 cells at 2 ug/mL incubated for 6 hrs followed by irradiation with 8 Gy X-ray at 37 degC for 12 hrs by insulin reduction assay; assay type: cell-based; conditions: A-375
A-375 [5] = experiment: Reduction in Trx expression in human A375 cells at 2 ug/mL incubated for 6 hrs followed by irradiation with 8 Gy X-ray at 37 degC for 12 hrs by Western blotting method; assay type: functional, cell-based
A-375 [6] = experiment: Induction of cell shrinkage in human A375 cells incubated for 6 hrs followed by irradiation with 8 Gy X-ray at 37 degC for 12 hrs by microscopy; assay type: functional, cell-based
Outline: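 A375 cells in DMEM with 10% FBS, 37 °C, 5% CO2. Pretreated with agent 6 h, then 0 or 8 Gy X-ray from a linear accelerator at 1.5 Gy/min, room temperature. Incubated a further 12 h; morphology imaged.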

A-375 [7] = experiment: Induction of cell morphological changes in human A375 cells incubated for 6 hrs followed by irradiation with 8 Gy X-ray at 37 degC for 12 hrs by microscopy; assay type: functional, cell-based
A-375 [8] = experiment: Induction of cell cycle arrest in human A375 cells assessed as accumulation at G2/M phase at 4 ug/mL incubated for 18 hrs by propidium iodide staining based flow cytometry (reference value: 13.9%); assay type: functional
Outline: (§1)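 A375 cells treated at 10 or 4 µg/ml for 6 h, given 0 or 8 Gy X-ray, then 12 h more. Trypsinized, washed in PBS, fixed overnight in ice-cold 75% ethanol at −20 °C. Stained with propidium iodide, 30 min at 37 °C in the dark; DNA content and sub-G1 population read by flow cytometry.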

A-375 [9] = experiment: Induction of apoptosis in human A375 cells assessed as accumulation at subG1 phase at 4 ug/mL incubated for 6 hrs followed by irradiation with 8 Gy X-ray at 37 degC for 12 hrs by propidium iodide staining based flow cytometry (reference value: 2.3%); assay type: functional; outline: as §1
A-375 [10] = experiment: Induction of cell cycle arrest in human A375 cells assessed as accumulation at G1/G0 phase at 4 ug/mL incubated for 6 hrs followed by irradiation with 8 Gy X-ray at 37 degC for 12 hrs by propidium iodide staining based flow cytometry (reference value: 44.9%); assay type: functional; outline: as §1
A-375 [11] = experiment: Induction of cell cycle arrest in human A375 cells assessed as accumulation at G2/M phase at 4 ug/mL incubated for 6 hrs followed by irradiation with 8 Gy X-ray at 37 degC for 12 hrs by propidium iodide staining based flow cytometry (reference value: 47.2%); assay type: functional; outline: as §1
A-375 [12] = experiment: Induction of apoptosis in human A375 cells assessed as caspase 8 activation at 2 ug/mL incubated for 18 hrs by fluorometric assay; assay type: functional, cell-based
Outline: (§2)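 Cells seeded at 1 × 10⁶ per 10 cm dish and treated with 2 µg/ml alone or with 8 Gy X-ray for 18 h total. RIPA lysates clarified by spinning at 12,000 rpm for 5 min; 80 µg protein given Ac-DEVD-AMC (caspase-3), Ac-IETD-AMC (caspase-8) or Ac-LEHD-AMC (caspase-9). Incubated 2 h at 37 °C in the dark; fluorescence at 380/440 nm.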

A-375 [13] = experiment: Induction of apoptosis in human A375 cells assessed as caspase 9 activation at 2 ug/mL incubated for 18 hrs by fluorometric assay; assay type: functional, cell-based; outline: as §2
A-375 [14] = experiment: Induction of apoptosis in human A375 cells assessed as caspase 8 activation at 2 ug/mL incubated for 18 hrs by Western blotting method; assay type: functional, cell-based
Outline: (§3)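 A375 cells treated with 2 µg/ml alone or with 8 Gy X-ray (6 h pretreatment, then 12 h; 18 h total). RIPA lysates (50 µg protein) run on SDS-PAGE and immunoblotted for caspases and PARP cleavage. Reprobed for β-actin as loading control.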

A-375 [15] = experiment: Induction of apoptosis in human A375 cells assessed as caspase 9 activation at 2 ug/mL incubated for 18 hrs by Western blotting method; assay type: functional, cell-based; outline: as §3
A-375 [16] = experiment: Induction of apoptosis in human A375 cells assessed as caspase PARP cleavage at 2 ug/mL incubated for 18 hrs by Western blotting method; assay type: functional, cell-based; outline: as §3
A-375 [17] = experiment: Induction of apoptosis in human A375 cells assessed as PARP cleavage at 2 ug/mL incubated for 6 hrs followed by irradiation with 8 Gy X-ray at 37 degC for 12 hrs by Western blotting method; assay type: functional, cell-based; outline: as §3
A-375 [18] = experiment: Increase in Bax expression in human A375 cells at 4 ug/mL incubated for 18 hrs by Western blotting method; assay type: functional, cell-based
Outline: (§4)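 A375 cells pretreated 6 h with compound at 4 µg/ml, given 0 or 8 Gy X-ray, then incubated 12 h more. Lysed in RIPA buffer, pH 7.4, with protease and phosphatase inhibitors; 50 µg protein run on SDS-PAGE and blotted to nitrocellulose. Blocked in 5% milk; primary antibodies 1:1000, 10 h at 4 °C; HRP secondary 1:2000.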

A-375 [19] = experiment: Reduction in Bcl-2 expression in human A375 cells at 4 ug/mL incubated for 18 hrs by Western blotting method; assay type: functional, cell-based
Outline: (§5)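 A375 cells given […] for 6 h, then 0 or 8 Gy X-ray at 1.5 Gy/min and 12 h further culture. Lysis in ice-cold RIPA, pH 7.4, with protease and phosphatase inhibitors; protein by BCA. […] protein per lane on SDS-PAGE, transferred to nitrocellulose. Blocked in 5% milk/TBST. Primary 1:1000, 10 h, 4 °C; HRP secondary 1:2000, 1.5 h.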

A-375 [20] = experiment: Reduction in Bcl-2 expression in human A375 cells at 4 ug/mL incubated for 6 hrs followed by irradiation with 8 Gy X-ray at 37 degC for 12 hrs by Western blotting method; assay type: functional, cell-based; outline: as §5
[21] = biological target: T1, c-Jun N-terminal kinase, JNK (Homo sapiens) (UniProt P45983+P53779+P45984); experiment: Induction of JNK phosphorylation in human A375 cells at 4 ug/mL incubated for 18 hrs by Western blotting method; assay type: cell-based; conditions: A-375; outline: as §4
[22] = biological target: T1, c-Jun N-terminal kinase, JNK (Homo sapiens); experiment: Induction of JNK phosphorylation in human A375 cells at 4 ug/mL incubated for 6 hrs followed by irradiation with 8 Gy X-ray at 37 degC for 12 hrs by Western blotting method; assay type: cell-based; conditions: A-375; outline: as §4

inhibition [4]: Active
Activity [21]: Active
Activity [22]: Active
SMILES: COc1cc(-c2nc3cc(-c4ccc5n[se]nc5c4)ccc3[nH]2)cc(OC)c1OC
Activity (A-375 [1]): Active
Activity (A-375 [2]): Active
Activity (A-375 [3]): Active
Activity (A-375 [5]): Active
Activity (A-375 [6]): Active
Activity (A-375 [7]): Active
Activity (A-375 [8]): 44.4%
Activity (A-375 [9]): 57.1%
Activity (A-375 [10]): 47.3%
Activity (A-375 [11]): 22.1%
Activity (A-375 [12]): Active
Activity (A-375 [13]): Active
Activity (A-375 [14]): Active
Activity (A-375 [15]): Active
Activity (A-375 [16]): Active
Activity (A-375 [17]): Active
Activity (A-375 [18]): Active
Activity (A-375 [19]): Active
Activity (A-375 [20]): Active
